The text below walks through data of paper PMC4029506 (Bioorganic & medicinal chemistry, 2014).

One series deals with cannabinoid CB2 receptor. Particulars: cited from earlier work.
The subject of the next series is P450 3A4. The settings on record: cited from earlier work.
For series [1], the system named is human ether-a-go-go related gene (hERG). The settings on record: cited from earlier work.
The subject of another series is vanilloid receptors. The settings on record: cited from earlier work.
The subject of a further series is cannabinoid CB1 receptor. The settings on record: cited from earlier work.
The conditions of series [2]: previously observed; cited from earlier work.
The next series concerns P450 2C9. The settings on record: cited from earlier work.
The test system of the next series is FAAH. Particulars: cited from earlier work.
The subject of a further series is P450 2D6. The settings on record: cited from earlier work.
A short description of the next series: Hemiketal / hydrate. Particulars: for hydrate (gem diol) formation at 24 h: 7% D2O–DMSO-d6, 24 h; for hydrate (gem diol) formation initially: 7% D2O–DMSO-d6, initially; for hemiketal formation: in CD3OD. In kind it is physicochemical.
Series [3] addresses T1, purified recombinant rat FAAH (rFAAH) (Rattus norvegicus, UniProt P97612).
T1 sequence (P97612 30-579 limits assumed): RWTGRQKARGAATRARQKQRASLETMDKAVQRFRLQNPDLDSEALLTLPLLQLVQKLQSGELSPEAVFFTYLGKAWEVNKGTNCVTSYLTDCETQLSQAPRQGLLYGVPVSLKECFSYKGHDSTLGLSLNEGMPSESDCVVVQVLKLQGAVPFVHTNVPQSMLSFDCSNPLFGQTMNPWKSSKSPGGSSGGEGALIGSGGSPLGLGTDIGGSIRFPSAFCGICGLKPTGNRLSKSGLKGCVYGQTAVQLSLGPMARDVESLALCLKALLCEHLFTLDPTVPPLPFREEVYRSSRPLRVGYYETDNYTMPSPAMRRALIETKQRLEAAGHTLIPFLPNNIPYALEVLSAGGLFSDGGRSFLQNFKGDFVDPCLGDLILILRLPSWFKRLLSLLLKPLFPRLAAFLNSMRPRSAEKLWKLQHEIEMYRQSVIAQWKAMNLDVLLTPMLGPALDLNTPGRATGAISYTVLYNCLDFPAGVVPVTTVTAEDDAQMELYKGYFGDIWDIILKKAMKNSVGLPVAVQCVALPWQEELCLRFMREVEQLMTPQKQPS
Nature of the series: FAAH enzyme inhibition assay. The format is biochemical. Particulars: for fold loss in activity / fold less potent than 3 against FAAH: relative to 3.

Series [4] is described as follows: Epimerization in assay buffer without enzyme, monitored by chiral HPLC. Particulars: assay buffer pH 9.1, without enzyme, 30 min. The format is physicochemical. In a few lines: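 Test compound dissolved in DMSO and added to assay buffer (pH 9.1) with no enzyme. Enantiopurity was followed by chiral HPLC over a 30 min exposure. Loss of enantiomeric excess is reported as percent change.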

The nature of series [5]: Racemization after dissolution in a variety of solvents. In kind it is physicochemical. The settings on record: 5% Et3N in EtOAc.
The test system of series [6] is serine hydrolases in the mouse brain proteome including KIAA1363, MAGL, and ABHD6. Nature of the series: Activity-based protein profile. In kind it is biochemical. Particulars: both enantiomers; mouse brain proteome 1 mg/mL, FP-rhodamine 100 nM, 10 nM to 100 μM.

For the compound `O=C(CCCCCCc1ccccc1)c1ncc(-c2ccccn2)o1` [compound 2], the “binding to CB2” value in the series on cannabinoid CB2 receptor is given as “does not bind”. Also, in the series on P450 3A4, the “inhibition of P450 3A4” value is “does not inhibit”. For the same compound, in series [1], the “inhibition of hERG” value is on record as “does not inhibit”. For the same compound, the “binding to vanilloid receptors” value with vanilloid receptors was “does not bind”. The “binding to CB1” value with cannabinoid CB1 receptor was “does not bind”. Also, the “hydrated (gem diol) state in solution” value in series [2] was “do not adopt a hydrated (gem diol) state”. The “inhibition of P450 2C9” value in the series with P450 2C9 is “does not inhibit”. The “antinociception in FAAH knockout mice” value in the series with FAAH (FAAH knockout mice) is “No antinociception”. Besides, in the series with FAAH, the in vivo activity entry was “antinociceptive and anti-inflammatory activity”; the “levels of anandamide in vivo” value is recorded as “increases”. In addition, the “inhibition of P450 2D6” value in the series on P450 2D6 was “does not inhibit”.

Regarding `O=C(c1ncc(-c2ccccn2)o1)[C@H]1CCc2cc(Oc3ccccc3)ccc2C1` [compound 3, reference compound], the “hydrate (gem diol) or hemiketal formation” value in “Hemiketal / hydrate” (CD3OD and 7% D2O–DMSO-d6) was “no detectable”.

For the compound `O=C(c1ncc(-c2ccccn2)o1)C1CCc2cc(Oc3ccccc3)ccc2O1` (stereo not drawn) [compound 14], the “fold loss in activity / fold less potent than 3 against FAAH” value in series [3] came to 8 fold. Also, in series [3] (relative to 16), the “fold reduction in activity upon introduction of the C5-pyridine substituent (14 vs 16)” value turned out to be 2 fold. Also, the “total change in ee (loss of enantiopurity)” value in [4] is −4.4%. For the same compound, in the series “Hemiketal / hydrate”, the “hydrate (gem diol) formation at 24 h” value came out at 25%, the “hydrate (gem diol) formation initially” value was “no gem diol detected” and the hemiketal formation is 34%. Further, the “racemization within the first hour” value in series [5] is “significant racemization”. The “time to complete epimerization” value in series [5] (continued exposure) is given as ≤ 48 h. In addition, in series [6], the “selectivity for FAAH over all other serine hydrolases” value is on record as > 200 fold.

As to `COC(=O)c1cccc(-c2cnc(C(=O)C3CCc4cc(Oc5ccccc5)ccc4O3)o2)n1` (stereo not drawn) [compound 15], in “Hemiketal / hydrate”, the “hydrate (gem diol) formation at 24 h” value amounted to 27%, the “hydrate (gem diol) formation initially” value is reported as “no gem diol detected” and the hemiketal formation is recorded as 45%.

Consider `O=C(c1ncco1)C1CCc2cc(Oc3ccccc3)ccc2O1` (stereo not drawn) [compound 16], for which the “total change in ee (loss of enantiopurity)” value in series [4] is −6.8%. In “Hemiketal / hydrate”, the “hydrate (gem diol) formation at 24 h” value is listed as 13%, the “hydrate (gem diol) formation initially” value was “no gem diol detected” and the hemiketal formation amounted to 38%.

On to `O=C(c1ncc(-c2ccccn2)o1)C1COc2cc(OCc3ccccc3)ccc2C1` (stereo not drawn) [compound 46], for which the “potency relative to the unsubstituted parent oxazoles” value in series [3] (installation of the pyridine substituent at C5) was “roughly equipotent”. Also, in series [3] (relative to 2 or 3), the “fold less active than either 2 or 3” value stood at 4 fold. In series [3], the “fold loss in activity / fold less potent than 3 against FAAH” value is listed as 2- to 4 fold. Besides, the “total change in ee (loss of enantiopurity)” value in series [4] is −4.8%.

As to `O=C(c1ncc(-c2ccccn2)o1)C1COc2cc(Oc3ccccc3)ccc2C1` (stereo not drawn) [compound 47], the “fold loss in activity / fold less potent than 3 against FAAH” value in series [3] is on record as 2- to 4 fold. Besides, the “total change in ee (loss of enantiopurity)” value in [4] is reported as −1.7%. The “selectivity for FAAH over all other serine hydrolases” value in series [6] is > 200 fold.

Regarding `O=C(c1ncc(I)o1)C1COc2cc(Oc3ccccc3)ccc2C1` (stereo not drawn) [compound 54], in [3] (FAAH inhibition), the “fold difference in potency between the two enantiomers” value stood at 1.6 fold.
